Here are results for three compounds from ChEMBL document CHEMBL3351247 (J Med Chem, 2014).

Data set [1] deals with Kappa-type opioid receptor (Homo sapiens, UniProt P41145). Description: Agonist activity at human KOR expressed in CHO cells assessed as inhibition of forskolin-induced cAMP accumulation after 30 mins by luminescence assay. Format: functional, cell-based. The essentials:
(§1)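 CHO cells stably expressing KOR or MOR, plated at 10 000 cells/well and incubated overnight at 37 °C. Compounds given as 10-point serial dilutions (1% DMSO final) with 20 μM forskolin final in HBSS/10 mM HEPES. Incubation 30 min at 37 °C, then detection reagents overnight at room temperature. HitHunter cAMP luminescence read-out; data normalized to vehicle and forskolin-only controls, nonlinear regression.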

The next data set deals with Mu-type opioid receptor (Homo sapiens, UniProt P35372). In words: Agonist activity at human MOR expressed in CHO cells assessed as inhibition of forskolin-induced cAMP accumulation after 30 mins by luminescence assay. In kind it is functional, cell-based. In short, it runs like this: as §1
On the technique in general: Cyclic AMP is a second messenger, typically raised through Gs and lowered through Gi signalling.

For data set [2], the system named is Rattus norvegicus. In words: Inhibition of cocaine-prime-induced reinstatement in Sprague-Dawley rat at 1 mg/kg, ip administered 10 mins prior to cocaine challenge relative to vehicle-treated control. Format: functional, organism-based. Details: dose 1 mg/kg. The essentials: (§2)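 Male Sprague-Dawley rats (300–350 g) self-administered IV cocaine (0.5 mg/kg/infusion, jugular cannula) in daily 2 h sessions on FR5 until stable (<20% variation over 3 days). Extinction with saline-heparin and no light cue until responses fell below 20% of baseline. Agonist given ip in DMSO:Tween 80:water 2:1:7 10 min before a cocaine prime (20 mg/kg). Active lever presses recorded.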

Data set [3] has as its system Rattus norvegicus. In words: Toxicity in Sprague-Dawley rat assessed as inactive lever pressing during self administration period at 1 mg/kg, ip. Format: organism-based. Details: dose 1 mg/kg, route intraperitoneal. To be noted: in vivo. In short, it runs like this: (§3)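 Male Sprague-Dawley rats (300–350 g) trained to IV cocaine self-administration (0.5 mg/kg/infusion) on FR5 in 2 h daily sessions, then extinction with saline-heparin and cocaine-prime (20 mg/kg) reinstatement. Agonist given ip in DMSO:Tween 80:water 2:1:7 10 min before prime.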

In data set [4] the test system is Rattus norvegicus. In words: Toxicity in Sprague-Dawley rat assessed as inactive lever pressing during self administration period at 0.3 mg/kg, ip. Format: organism-based. More on the design: dose 0.3 mg/kg, route intraperitoneal. As to conditions: in vivo. The essentials: as §3
For data set [5], the system named is Rattus norvegicus. In words: Toxicity in Sprague-Dawley rat assessed as inactive lever pressing during extinction period at 1 mg/kg, ip. More on the design: dose 1 mg/kg, route intraperitoneal. Format: organism-based. As to conditions: in vivo. In short, it runs like this: as §3
Data set [6] concerns Rattus norvegicus. In words: Toxicity in Sprague-Dawley rat assessed as inactive lever pressing during extinction period at 0.3 mg/kg, ip. In kind it is organism-based. More on the design: dose 0.3 mg/kg, route intraperitoneal. To be noted: in vivo. In short, it runs like this:
as §3

Data set [7] has as its system Rattus norvegicus. Description: Toxicity in Sprague-Dawley rat assessed as inactive lever pressing during reinstatement period at 1 mg/kg, ip. Format: organism-based. Details: dose 1 mg/kg, route intraperitoneal. As to conditions: in vivo. The essentials: as §3
In data set [8] the test system is Rattus norvegicus. In words: Toxicity in Sprague-Dawley rat assessed as inactive lever pressing during reinstatement period at 0.3 mg/kg, ip. Format: organism-based. Details: dose 0.3 mg/kg, route intraperitoneal. To be noted: in vivo. In short, it runs like this:
as §3

The subject of data set [9] is Rattus norvegicus. Description: Inhibition of cocaine-prime-induced reinstatement in Sprague-Dawley rat at 0.1 to 0.3 mg/kg, ip administered 10 mins prior to cocaine challenge relative to vehicle-treated control. In kind it is functional, organism-based. The essentials: as §2
Data set [10] relates to Rattus norvegicus. In words: Inhibition of cocaine-prime-induced reinstatement in Sprague-Dawley rat at 0.3 to 1 mg/kg, ip administered 10 mins prior to cocaine challenge relative to vehicle-treated control. In kind it is functional, organism-based. The essentials: as §2

The source made the active and inactive calls. No cut-off for these calls is given here. Bounds are passed on as bounds.

Sequence of Mu-type opioid receptor (P35372 whole entry): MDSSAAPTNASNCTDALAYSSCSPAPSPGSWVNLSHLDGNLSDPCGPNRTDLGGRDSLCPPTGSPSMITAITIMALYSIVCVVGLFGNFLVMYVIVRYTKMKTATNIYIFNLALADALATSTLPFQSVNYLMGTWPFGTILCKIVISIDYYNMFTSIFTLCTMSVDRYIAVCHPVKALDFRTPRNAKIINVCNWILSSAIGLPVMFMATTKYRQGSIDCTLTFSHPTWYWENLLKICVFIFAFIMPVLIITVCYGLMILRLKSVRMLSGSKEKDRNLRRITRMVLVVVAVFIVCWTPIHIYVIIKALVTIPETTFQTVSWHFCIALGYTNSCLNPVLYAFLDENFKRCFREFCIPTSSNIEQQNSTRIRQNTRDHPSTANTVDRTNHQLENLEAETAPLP
Sequence of Kappa-type opioid receptor (P41145 whole entry): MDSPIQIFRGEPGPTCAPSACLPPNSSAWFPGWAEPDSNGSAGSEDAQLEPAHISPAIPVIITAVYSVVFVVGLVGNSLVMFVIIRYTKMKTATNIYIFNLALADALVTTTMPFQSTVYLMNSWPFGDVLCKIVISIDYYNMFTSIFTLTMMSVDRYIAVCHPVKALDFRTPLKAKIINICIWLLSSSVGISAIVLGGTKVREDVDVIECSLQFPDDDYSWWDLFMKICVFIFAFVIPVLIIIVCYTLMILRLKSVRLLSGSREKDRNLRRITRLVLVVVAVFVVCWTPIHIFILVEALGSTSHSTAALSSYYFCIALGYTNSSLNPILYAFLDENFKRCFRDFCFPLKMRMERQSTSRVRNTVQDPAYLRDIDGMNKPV

For orientation: EC50 means the concentration needed to bring the measured effect to its halfway point. One may read the Emax as the maximal effect, on the per cent scale that the assay sets. Take `COC(=O)[C@@H]1C[C@H](OC(C)=O)C(=O)[C@H]2[C@@]1(C)CC[C@H]1C(=O)O[C@H](c3ccoc3C)C[C@]21C`: the figures for the EC50 (in data set [1]; at Mu-type opioid receptor) were 0.41 nM and at least 10000 nM, respectively. For the same compound, in data set [1], the Emax turned out to be 100%. For the same compound, in the data set on Rattus norvegicus [2], the inhibition result was “inactive”. The Activity entry with Rattus norvegicus [3], in the data set on Rattus norvegicus [4], with Rattus norvegicus [5], in the data set on Rattus norvegicus [6], in the data set with Rattus norvegicus [7] and in the data set on Rattus norvegicus [8] was “Non-toxic” in each case.

Take `C#Cc1occc1[C@@H]1C[C@]2(C)[C@H]3C(=O)[C@@H](OC(C)=O)C[C@@H](C(=O)OC)[C@]3(C)CC[C@H]2C(=O)O1`: the EC50 in data set [1] was 0.019 nM; on Mu-type opioid receptor, at least 10000 nM. Moreover, the Emax in [1] stood at 100%. For the same compound, the inhibition result in the data set on Rattus norvegicus [9] was “Active”. Moreover, the Activity result in the data set with Rattus norvegicus [3], in the data set on Rattus norvegicus [4], with Rattus norvegicus [5], with Rattus norvegicus [6], in the data set on Rattus norvegicus [7] and in the data set on Rattus norvegicus [8] was “Non-toxic” each time.

In the case of `COC(=O)[C@@H]1C[C@H](OC(C)=O)C(=O)[C@H]2[C@@]1(C)CC[C@H]1C(=O)O[C@H](c3ccoc3Br)C[C@]21C`, the concentration for a half-maximal effect (EC50) at Mu-type opioid receptor was at least 10000 nM. The inhibition entry in the data set with Rattus norvegicus [10] was “Active”. The Activity entry in the data set on Rattus norvegicus [3], in the data set with Rattus norvegicus [4], in the data set on Rattus norvegicus [5], in the data set on Rattus norvegicus [6], in the data set with Rattus norvegicus [7] and in the data set on Rattus norvegicus [8] was “Non-toxic” in each case.
